An excerpt weighted towards active compounds, which were near 1.4% of everything screened.
ARNT TACC3 PPI – disrupts binding between human ARNT and TACC3 | Q9Y6A5 | AlphaScreen His-ARNT PAS-B/GST-TACC3 binding, luminescence; TACC3 fragment carries E629A point mutation | inhibition, % at 9.99 µM | 390,000 tested, 0.66% active;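 active means mean inhibition of replicates at least 50% and at least half of replicates each reaching 50%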;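 further: 0% = complete ARNT plus TACC3 wells and 100% = ARNT alone without TACC3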
CAL PDZ FP-1 – human CAL PDZ-peptide interaction inhibition; AID 504414; purified CAL PDZ, TMR-peptide fluorescence polarization, 1 h; inhibition, % at 20 µM; Q9HD26; 330,000 tested, 0.02% active;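 active means highest replicate inhibition of at least 40%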;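 further: plate controls were DMSO neutral control wells for no effect and unlabeled competitor peptide control wells for full effect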
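Control set: unlabelled peptide and DMSO controls / Material: purified CerCALP PDZ construct / Timing: 1 h incubation at room temperature before polarization reading / Doses: 20 µM, one dose / Detection: fluorescence polarization (mP)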
Dyrk1A ADPGlo – Dyrk1A (rat) kinase inhibition; Q63470; ADP-Glo luminescence, NFATc1 peptide; AID 504441; inhibition, % at 12.5 µM; 310,000 tested, 0.43% active; in the data active means inhibition above about 50%;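 further: plate controls were vehicle with enzyme for no effect and no enzyme for full effect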
CAL PDZ FP-2 – blocks peptide binding to the human CAL PDZ domain. 300,000 tested, 0.92% active. purified CAL PDZ, TMR-peptide fluorescence polarization, 1 h. inhibition, % at 24.9 µM. Q9HD26;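 active means mean inhibition of at least 30% with at least half of replicates also reaching 30%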;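 further: 0% = DMSO neutral control and 100% = excess unlabeled competitor peptide PRC23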
Active calls of the source: *; . = not tested or not shown; + = active, no number.

SMILES | ARNT TACC3 PPI | CAL PDZ FP-1 | Dyrk1A ADPGlo | CAL PDZ FP-2
Cc1noc(C)c1S(=O)(=O)N(C)C[C@H]1OCCCC[C@H](C)Oc2ccc(NC(=O)NC3CCCCC3)cc2C(=O)N([C@@H](C)CO)C[C@@H]1C | -18 | . | . | .
COC(=O)[C@H]1[C@H](CO)[C@H]2Cn3c(ccc(C4=CCCCC4)c3=O)[C@H]2N1C(=O)C1CCC1 | 0 | . | . | .
COc1ccc(C2CN=NC23CCCc2ccccc2C3=O)cc1 (configuration not stated) | 2 | -1 | 1 | 57*
O=C(CSc1ncnc2ccccc12)NCCc1ccccc1 | -2 | 11 | 1 | 45*
C/C(=N\NC(=O)CCCNc1ccc(C)cc1)c1ccccn1 | 48* | 0 | -3 | -18
O=C(N[C@H]1CC[C@H](CCn2cc(Cc3ccccc3)nn2)O[C@H]1CO)c1ccccn1 | -3 | . | . | .
COCCCNC(=S)N/N=C/c1ccc(OC)c(Br)c1 | 4 | -1 | 3 | 54*
COc1ccc(-c2cc(-c3ccccc3O)[nH]n2)cc1 | -5 | -3 | 13 | -1
CCOc1ccc2nc(/N=C/c3c(C)[nH]n(-c4ccccc4)c3=O)sc2c1 | 27* | -1 | -2 | -2
CSCCC1COC(c2cccs2)=N1 (configuration not stated) | -13 | -1 | . | 31*
Nc1nc(Nc2ccc(Cl)cc2)nc2ccccc12 | 1 | -1 | -2 | -2
CC(=O)OCC(=O)C1(O)CCC2C3CC(F)C4=CC(=O)CCC4(C)C3C(=O)CC21C (configuration not stated) | -3 | 0 | . | 130*
CCN(CC(=O)Nc1c(F)cccc1F)C(=O)C1CC(=O)N(CCc2ccccc2)C1 (configuration not stated) | -3 | -2 | 16 | -4
C=CCNC(=O)NC(=O)COC(=O)/C=C/c1cccc([N+](=O)[O-])c1 | -2 | -1 | 3 | 1
CCN1CCCc2cc(CN(CCN3CCOCC3)C(=S)Nc3ccccc3C)ccc21 | -2 | 0 | -8 | 17
O=[N+]([O-])c1ccc(/C=N/NC2=NS(=O)(=O)c3ccccc32)cc1 | 3 | -1 | 2 | 4
COCCN(CCOC)S(=O)(=O)c1ccc(C(=O)Nc2nnc(C3CC3)o2)cc1 | 47* | -2 | 2 | -2
COc1cccc(CNc2cnc3ccccc3c2)c1O | 20 | -2 | 9 | 2
CN(C)C(=O)c1ccc(NC(=O)c2ccc(-c3ccc(Cl)cc3)o2)cc1 | -29 | -3 | . | 62*
Cc1c(CC(=O)N[C@@H](C)C(=O)O)c(=O)oc2cc3occ(-c4ccccc4)c3cc12 | 48* | -3 | -2 | -10
Cc1noc(C)c1S(=O)(=O)N(C)C[C@@H]1OCCCC[C@H](C)Oc2ccc(NC(=O)Nc3ccc(C(F)(F)F)cc3)cc2C(=O)N([C@H](C)CO)C[C@@H]1C | 0 | . | . | .
Cc1nn(-c2ccccc2)c2nc(C(Cl)(Cl)Cl)[nH]c(=O)c12 | 3 | -1 | . | 59*
CS(=O)(=O)Nc1ccc2c(c1)[C@@H]1C[C@@H](CC(=O)NCCN3CCCCC3)O[C@H](CO)[C@@H]1O2 | 12 | . | . | .
COc1ccc(C(=O)NCc2nnc(SCC(=O)NCc3ccco3)o2)cc1 | 5 | -1 | -4 | 88*
CCC(=O)N1C[C@H](C)[C@@H](OC)CN(C)C(=O)c2ccc(NC(=O)c3ccccc3)cc2OC[C@H]1C | -1 | . | . | .
SMILES | ARNT TACC3 PPI | CAL PDZ FP-1 | Dyrk1A ADPGlo | CAL PDZ FP-2
COc1ccccc1-n1ccnc1SCC(=O)NC1CCCC1 | -4 | -2 | . | -4
CCN(CC)c1ccc(/C=N/NC(=S)NC)c(O)c1 | 60* | -4 | -4 | 0
COC(=O)c1cc2ccccc2c([N+](=O)[O-])c1O | -2 | 0 | 40 | 108*
Cc1ccc(S(=O)(=O)Nc2ccc3c(c2)C(=O)N([C@H](C)CO)C[C@@H](C)[C@@H](CN(C)C(=O)NC2CCCCC2)OCCCC[C@H](C)O3)cc1 | -18 | . | . | .
O=C(CSc1nc2ccccc2[nH]1)NCC1CCCO1 (configuration not stated) | -5 | -2 | 1 | 40*
O=C(Cn1nc(C(=O)O)c2ccccc2c1=O)Nc1cc(Cl)ccc1-n1cncn1 | -9 | -3 | -2 | 7
O=C(Nc1cccc(NC(=O)c2cccc(Cl)c2)c1)c1cccnc1 | . | -3 | 9 | 35*
Oc1[nH]c2ccccc2c1N=NC(=S)N1CCOCC1 | 66* | 1 | 13 | 3
OC1(c2ccc3ccccc3c2)CCN(Cc2ccccc2)C1 (configuration not stated) | -1 | -1 | 5 | 38*
O=C(Nc1nnc(SCc2ccc(F)cc2)s1)c1cccnc1Cl | -3 | -1 | 3 | -4
O=[N+]([O-])c1ccc(O)c(-c2nn[nH]n2)c1 | 64* | -1 | 10 | -3
O=C(NC1CCN(C(=O)Nc2cccc(Cl)c2)CC1)c1ccco1 | 6 | 0 | -6 | 58*
O=C1CCN(Cc2ccccc2)C=C1c1ccc(Cl)cc1 | 1 | 1 | -6 | -2
COc1ccc(S(=O)(=O)N2C[C@H](O)COC[C@H]3O[C@H](CC(=O)N(C)C)CC[C@@H]32)cc1 | 16 | . | . | .
CO[C@H]1CN(C)C(=O)c2ccc(NC(=O)C3CC3)cc2OC[C@H](C)N(C(=O)c2ccccc2)C[C@H]1C | -2 | . | . | .
COc1ccc(NC(=O)c2c(NC(=O)CNCc3ccco3)sc3c2CCC3)cc1 | -9 | . | 9 | -2
O=C(O)COc1ccccc1/C=C1\SC(=S)N(NC(=O)c2ccccc2O)C1=O | 51* | -1 | 5 | -3
Cc1ccc(C(=O)Nc2cccc(C(=O)N3CCOCC3)c2)cc1Cl | -13 | -2 | -5 | 63*
Cn1c(CC(=O)Nc2ccccc2F)nnc1SCC(=O)Nc1ccccc1Br | -3 | -1 | 1 | 42*
O=C(Nc1ccsc1C(=O)O)c1ccc(Cl)cc1 | + | -1 | 11 | -6
CSc1cccc(NC(=O)CNC(=O)c2ccc3c(c2)OCO3)c1 | -1 | -1 | -1 | 61*
CN(C)C(=O)C[C@@H]1CC[C@H]2[C@@H](COC[C@@H](O)CN2CC2CC2)O1 | -12 | . | . | .
COc1ccc(CCNC(=O)C23CCC(C)(C(=O)C2Br)C3(C)C)cc1OC (configuration not stated) | 49* | 0 | . | -1
Cc1nonc1C(=O)N/N=C/c1ccncc1 | -3 | -1 | 3 | 2
O=C(CCN1C(=O)/C(=C/c2cccs2)SC1=S)N1CCCCC1 | -13 | -1 | 0 | 85*
COc1ccc(-c2nc(-c3ccccn3)ncc2S(C)(=O)=O)cc1 | 14 | -3 | -3 | -15
N/C(COc1ccc(Cl)cc1)=N\NS(=O)(=O)c1ccccc1 | -2 | -3 | -1 | 1
O=C(NCC1(N2CCCCC2)CCCCC1)c1ccc(NS(=O)(=O)c2ccccc2)cc1 | + | 0 | -2 | -2
Nc1cccn2c(-c3ccc(Cl)cc3)cnc12 | 9 | 0 | -4 | -1
C[C@@H]1CN([C@@H](C)CO)C(=O)Cc2cc(NS(=O)(=O)c3cccs3)ccc2O[C@@H]1CN(C)C(=O)NC1CCCCC1 | -19 | . | . | .

Source: PubChem BioAssay (Broad Institute)
